# Assay results reported in ChEMBL document CHEMBL1133527, “Exploring the structural basis of neurotoxicity in C(17)-polyacetylenes isolated from water hemlock” (J Med Chem, 2000).
# Tests used:
# [1] = target: GABA-A receptor; anion channel; assay: Tested for inhibition of specific binding of [3H]-EBOB to GABA-Gated Chloride channels of Gamma-aminobutyric acid A receptor in rat brain cortex (Potency expressed as IC50); type: tissue-based
# Summary of the method: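 Washed cortical membranes from SD rats (7 weeks), prepared in 50 mM Tris-HCl pH 7.4 and stored at -80 °C, equivalent to 5 mg tissue, incubated with 3 nM [3H]EBOB and test agent at 25 °C for 1 h. Bound ligand collected by filtration on polyethylenimine-treated GF/B filters and counted by scintillation. IC50 from dose-response curves run in duplicate.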
# Mus musculus = assay: Acute toxicity against mice after ip administration; type: organism-based; settings: in vivo
compound,measurement,setting,value
CCCCCC(=O)/C=C/C=C/C#CC#CCCCO,IC50,[1],> 10 µM
same,LD50,Mus musculus,> 25.8 mg kg-1 i.p.
CCCCCC/C=C/C=C/C#CC#CCCCO,IC50,[1],> 10 µM
same,LD50,Mus musculus,> 37.8 mg kg-1 i.p.
CCC[C@@H](O)/C=C/C=C/C=C/C#CC#CCCC(=O)O,IC50,[1],0.3 µM
same,LD50,Mus musculus,0.76 mg kg-1 i.p.
CCC[C@@H](O)/C=C/C=C/C=C/C#CC#CCCC(=O)OC,IC50,[1],0.42 µM
same,LD50,Mus musculus,1.6 mg kg-1 i.p.
CCCCCCC[C@H](O)/C=C/C#CC#CCCCO,IC50,[1],7.87 µM
same,LD50,Mus musculus,> 105 mg kg-1 i.p.
CCC[C@H](/C=C/C=C/C=C/C#CC#CCCCO)OC(C)=O,IC50,[1],> 10 µM
same,LD50,Mus musculus,2.8 mg kg-1 i.p.
CCCCNC(=O)CCC#CC#C/C=C/C=C/C=C/[C@H](O)CCC,IC50,[1],> 10 µM
same,LD50,Mus musculus,4.9 mg kg-1 i.p.
CCCCCC(O)/C=C/C=C/C#CC#CCCCO (stereo not given),LD50,Mus musculus,7.7 mg kg-1 i.p.
CCCCC[C@H](O)/C=C/C=C/C#CCCCO,IC50,[1],> 10 µM
same,LD50,Mus musculus,> 70.8 mg kg-1 i.p.
CCC[C@@H](O)/C=C/C=C/C=C/C#CC#CCCC(N)=O,IC50,[1],1.56 µM
same,LD50,Mus musculus,1.1 mg kg-1 i.p.
CCC[C@H](/C=C/C=C/C=C/C#CC#CCCCOC)OC,IC50,[1],> 10 µM
same,LD50,Mus musculus,> 57.2 mg kg-1 i.p.
CCCCCCC/C=C\C(=O)C#CC#CCCCO,IC50,[1],> 10 µM
same,LD50,Mus musculus,> 26 mg kg-1 i.p.
CCC[C@@H](O)/C=C/C=C/C=C/C#CC#CCCC=O,IC50,[1],2.22 µM
same,LD50,Mus musculus,4.9 mg kg-1 i.p.
CCCCCCC/C=C\CC#CC#CCCCO,IC50,[1],> 10 µM
same,LD50,Mus musculus,> 24.6 mg kg-1 i.p.
CCC[C@@H](O)/C=C/C=C/C=C/C#CC#CCCCOC(C)=O,IC50,[1],1.1 µM
same,LD50,Mus musculus,1.9 mg kg-1 i.p.
CCCC(=O)CC/C=C/C=C/C#CC#CCCCO,IC50,[1],3.64 µM
same,LD50,Mus musculus,1.1 mg kg-1 i.p.
CCCC#CC#C/C=C/C=C/[C@@H](O)CCCCC,IC50,[1],> 10 µM
same,LD50,Mus musculus,> 97.6 mg kg-1 i.p.
CCC[C@@H](O)/C=C/C=C/C=C/C#CC#CCCCOC,IC50,[1],6.79 µM
same,LD50,Mus musculus,10.6 mg kg-1 i.p.
CCCC(=O)/C=C/C=C/C=C/C#CC#CCCCO,IC50,[1],3.05 µM
same,LD50,Mus musculus,7.6 mg kg-1 i.p.
CCCCC[C@H](O)/C=C/C=C/C#CC#CCCCO,IC50,[1],1.15 µM
same,LD50,Mus musculus,9.5 mg kg-1 i.p.
CCC[C@H](/C=C/C=C/C=C/C#CC#CCCCOC(C)=O)OC(C)=O,IC50,[1],> 10 µM
same,LD50,Mus musculus,15.7 mg kg-1 i.p.
CCCCCCC/C=C\[C@H](O)C#CC#CCCCO,IC50,[1],6.01 µM
same,LD50,Mus musculus,> 393 mg kg-1 i.p.
CCCC(O)/C=C/C=C/C=C/C#CC#CCCCO (stereo not given),IC50,[1],2.01 µM
same,LD50,Mus musculus,38.6 mg kg-1 i.p.
CCC[C@@H](O)/C=C/C=C/C=C/C#CC#CCCCO [CICUTOXIN],IC50,[1],0.54 µM
same,LD50,Mus musculus,2.8 mg kg-1 i.p.
C=C[C@@H](O)C#CC#C[C@@H](O)/C=C\CCCCCCC [FALCARINDIOL],IC50,[1],> 10 µM
same,LD50,Mus musculus,> 200 mg kg-1 i.p.
C=C(C)[C@@H]1[C@H]2OC(=O)[C@@H]1[C@]1(O)C[C@H]3OC34C(=O)O[C@H]2[C@@]41C.CC(C)(O)[C@@H]1[C@H]2OC(=O)[C@@H]1[C@]1(O)C[C@H]3OC34C(=O)O[C@H]2[C@@]41C (stereo not given in full) [PICROTOXIN],IC50,[1],1.31 µM
